# Laboratory results reported in ChEMBL document CHEMBL4422612, “Small Molecule Inhibitor that Stabilizes the Autoinhibited Conformation of the Oncogenic Tyrosine Phosphatase SHP2” (J Med Chem, 2019).
# Activity calls are given as the source filed them. No cut-off for these calls is given here.
# Molecular target: T1, Tyrosine-protein phosphatase non-receptor type 11 (Homo sapiens) (UniProt Q06124)
# T1 sequence (whole entry): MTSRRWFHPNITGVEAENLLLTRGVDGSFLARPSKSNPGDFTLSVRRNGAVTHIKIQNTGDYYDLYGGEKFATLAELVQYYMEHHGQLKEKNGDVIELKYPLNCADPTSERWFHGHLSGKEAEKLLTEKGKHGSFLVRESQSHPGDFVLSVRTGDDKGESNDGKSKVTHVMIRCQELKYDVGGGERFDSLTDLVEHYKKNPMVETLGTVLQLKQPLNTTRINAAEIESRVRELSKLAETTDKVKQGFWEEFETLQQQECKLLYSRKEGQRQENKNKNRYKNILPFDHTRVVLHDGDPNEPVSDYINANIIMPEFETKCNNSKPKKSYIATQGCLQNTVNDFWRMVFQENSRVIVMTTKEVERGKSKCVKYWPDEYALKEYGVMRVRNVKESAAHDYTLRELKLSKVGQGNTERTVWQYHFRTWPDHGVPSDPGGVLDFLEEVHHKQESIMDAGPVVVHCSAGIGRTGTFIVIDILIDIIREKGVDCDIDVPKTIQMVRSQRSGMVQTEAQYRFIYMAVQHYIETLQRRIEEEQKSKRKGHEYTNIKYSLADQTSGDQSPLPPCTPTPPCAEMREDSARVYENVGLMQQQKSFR
# Assay: Inhibition of wild type recombinant human SHP2 at 50 uM using H-Glu-Phe-pTyr-Ala-Glu-Val-Gly-Arg-Ser-Pro-Pro-Asp-Pro-Ala-Lys as substrate preincubated for 30 mins followed by substrate addition and measured after 30 mins by Malachite Green-reagent based assay
# How it was run: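 Full-length SHP2 or SHP1 (0.1 µg) preincubated with compound 30 min at room temperature in 25 mM Tris-HCl pH 7.4, 50 mM NaCl, 5 mM DTT, 2.5 mM EDTA. Phospho-peptide substrate added to 50 µM final; 30 min at 30 °C. Released phosphate read by Malachite Green at OD620. IC50 from six concentrations; three experiments.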
row,inhibition,SMILES
1,Active,C=CCOc1cc(O)c(C(=O)/C=C/c2ccc(Cl)cc2Cl)cc1CN1CCC(O)CC1
2,Active,CCOc1cc(O)c(C(=O)/C=C/c2ccc(OC)cc2)cc1CN1CCCCC1
3,Active,CCOc1cc(O)c(C(=O)/C=C/c2ccc(Cl)cc2Cl)cc1CN1CCNCC1C (centres undefined)
4,Active,CCOc1cc(O)c(C(=O)/C=C/c2ccc(Cl)cc2)cc1CN1CCCC1
5,Active,CCOc1cc(O)c(C(=O)/C=C/c2ccc(Cl)cc2Cl)cc1CN1CCCCC1
6,Active,C=CCOc1cc(O)c(C(=O)/C=C/c2ccc(Cl)cc2Cl)cc1CN1CCCCC1
7,Active,CCOc1cc(O)c(C(=O)/C=C/c2ccc(Cl)cc2Cl)cc1CN1C[C@@H](O)C[C@@H]1C(C)=O
8,Active,CCOc1cc(O)c(C(=O)/C=C/c2ccc(Cl)cc2Cl)cc1CN1CCC(O)CC1
9,Active,CCOc1cc(O)c(C(=O)/C=C/c2ccc(Cl)cc2Cl)cc1CN(CC)CC
